ChEMBL document CHEMBL1158957, “Scopadulciol, an inhibitor of gastric H+, K(+)-ATPase from Scoparia dulcis, and its structure-activity relationships” (J Nat Prod, 1991)
“And” between values parts separate entries of the source, which are not always exact repeats. Identical values can stand only once.

Key:
Sus scrofa [1] = organism: Sus scrofa; test: Inhibition of H+/K+ ATPase in pig stomach at 1 uM; format: tissue-based
Method in brief: (§1)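 Enzyme from hog fundic mucosa: vesicles were isolated by differential and sucrose/Ficoll gradient centrifugation, lyophilized, resuspended in water, kept at -80° and used within 2–3 weeks. The 1 ml assay held 10 µg vesicle protein, 3 mM MgSO₄, 3 mM ATP and 40 mM Tris/HCl pH 7.4, ±15 mM KCl. Inorganic phosphate was the read-out, and H⁺,K⁺-ATPase activity was taken as the K⁺-dependent difference.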

Sus scrofa [2] = organism: Sus scrofa; test: Inhibition of H+/K+ ATPase in pig stomach at 10 uM; format: tissue-based; method in brief: as §1
Sus scrofa [3] = organism: Sus scrofa; test: Inhibition of H+/K+ ATPase in pig stomach at 100 uM; format: tissue-based; method in brief: as §1
[4] = Inhibition of H+/K+ ATPase in pig stomach; format: tissue-based, Sus scrofa; method in brief: as §1

Structure (SMILES) | inhibition (Sus scrofa [1]) | inhibition (Sus scrofa [2]) | inhibition (Sus scrofa [3]) | IC50 [4] [nM]
C[C@]12CC[C@]3(C1)[C@H](C/C2=N\O)C[C@@H](OC(=O)c1ccccc1)[C@H]1[C@](C)(C(=O)O)CCC[C@@]13C | 11% | 26% | 80% | 
COC(=O)[C@]1(C)CCC[C@@]2(C)[C@H]1[C@H](OC(=O)c1ccccc1)C[C@H]1CC(=O)[C@@]3(C)CC[C@]12C3 | 36% | 74% | 81% | 3000
C[C@]12CC[C@]3(C1)[C@@H](C[C@@H](O)[C@H]1[C@](C)(C(=O)O)CCC[C@@]13C)C[C@@H]2O |  |  | 8% | 
CC(=O)OC[C@]1(C)CCC[C@@]2(C)[C@H]1[C@H](O)C[C@H]1C[C@H](OC(C)=O)[C@@]3(C)CC[C@]12C3 | 5% | 40% | 79% | 
COC(=O)[C@]1(C)CCC[C@@]2(C)[C@H]1[C@H](OC(=O)c1ccccc1)C[C@H]1C[C@H](OC(C)=O)[C@@]3(C)CC[C@]12C3 | 49% | 61% | 62% | 
C[C@]12CC[C@]3(C1)[C@@H](C[C@@H](OC(=O)c1ccccc1)[C@H]1[C@](C)(C(=O)O)CCC[C@@]13C)C[C@@H]2O | 1% | 12% | 72% | 
C[C@]12CC[C@]3(C1)[C@@H](CC(=O)[C@H]1[C@](C)(C(=O)O)CCC[C@@]13C)CC2=O | -1% | 1% | 12% | 
C[C@]12CC[C@]3(C1)[C@@H](C[C@@H](O)[C@H]1[C@](C)(CO)CCC[C@@]13C)C[C@@H]2O |  |  | 24% | 
COC(=O)[C@]1(C)CCC[C@@]2(C)[C@H]1[C@H](O)C[C@H]1CC(=O)[C@@]3(C)CC[C@]12C3 | -5% | 4% | 52% | 
COC(=O)[C@]1(C)CCC[C@@]2(C)[C@H]1[C@H](OC(=O)c1ccccc1)C[C@H]1C[C@@H](OC(C)=O)[C@@]3(C)CC[C@]12C3 | 35% | 58% | 61% | 3000
CC(=O)OC[C@]1(C)CCC[C@@]2(C)[C@H]1[C@H](OC(C)=O)C[C@H]1C[C@H](OC(C)=O)[C@@]3(C)CC[C@]12C3 | 13% | 18% | 57% | 
CC(=O)OC[C@]1(C)CCC[C@@]2(C)[C@H]1[C@H](OC(=O)c1ccccc1)C[C@H]1CC(=O)[C@@]3(C)CC[C@]12C3 | 40% | 71% | 72% | 
CC(=O)O[C@@H]1C[C@H]2CC(=O)[C@@]3(C)CC[C@@]2(C3)[C@@]2(C)CCC[C@@](C)(C(=O)O)[C@H]12 | 1% | 7% | 33% | 

Further lines, results first:

inhibition (Sus scrofa [1]) | inhibition (Sus scrofa [2]) | inhibition (Sus scrofa [3]) | IC50 [4] [nM] | Structure (SMILES)
-2% | 5% | 22% |  | COC(=O)[C@]1(C)CCC[C@@]2(C)[C@H]1[C@H](O)C[C@H]1C[C@H](O)[C@@]3(C)CC[C@]12C3
-4% | 3% | 30% |  | C[C@]12CC[C@]3(C1)[C@H](C[C@H]2O)C[C@@H](OC(=O)c1ccccc1)[C@H]1[C@](C)(C(=O)O)CCC[C@@]13C
-1% | 21% | 45% |  | C[C@@]12CC[C@]3(C1)[C@H](CC2=O)C[C@@H](OC(=O)c1ccccc1)[C@H]1[C@](C)(CO)CCC[C@@]13C
 | -3% | 7% |  | C[C@]12CC[C@]3(C1)[C@@H](C[C@@H](O)[C@H]1[C@](C)(CO)CCC[C@@]13C)C[C@H]2O
-2% | 33% | 62% |  | CC(=O)OC[C@]1(C)CCC[C@@]2(C)[C@H]1[C@H](O)C[C@H]1C[C@@H](OC(C)=O)[C@@]3(C)CC[C@]12C3
12% | 59% | 64% |  | COC(=O)[C@]1(C)CCC[C@@]2(C)[C@H]1[C@H](OC(=O)c1ccccc1)C[C@H]1C[C@@H](O)[C@@]3(C)CC[C@]12C3
7% and -0% | 21% and 14% | 62% and 64% |  | C[C@]12CC[C@]3(C1)[C@H](CC2=O)C[C@@H](OC(=O)c1ccccc1)[C@H]1[C@](C)(C(=O)O)CCC[C@@]13C
 |  | 24% |  | C[C@]12CC[C@]3(C1)[C@H](CC2=O)C[C@@H](OC(=O)c1ccccc1)[C@H]1[C@@](CO)(C(=O)O)CCC[C@@]13C
7% | 38% | 98% |  | CC(=O)O[C@@H]1C[C@@H]2C[C@@H](OC(=O)c3ccccc3)[C@H]3[C@](C)(C(=O)O)CCC[C@]3(C)[C@]23CC[C@@]1(C)C3
2% | 13% | 21% |  | CC(=O)O[C@H]1C[C@@H]2C[C@@H](O)[C@H]3[C@](C)(C(=O)O)CCC[C@]3(C)[C@]23CC[C@@]1(C)C3
3% | 21% | 94% |  | CC(=O)O[C@H]1C[C@@H]2C[C@@H](OC(=O)c3ccccc3)[C@H]3[C@](C)(C(=O)O)CCC[C@]3(C)[C@]23CC[C@@]1(C)C3
24% | 67% | 75% |  | COC(=O)[C@]1(C)CCC[C@@]2(C)[C@H]1[C@H](OC(=O)c1ccccc1)C[C@H]1C/C(=N\O)[C@@]3(C)CC[C@]12C3
10% | 64% | 68% |  | COC(=O)[C@]1(C)CCC[C@@]2(C)[C@H]1[C@H](OC(=O)c1ccccc1)C[C@H]1C[C@H](O)[C@@]3(C)CC[C@]12C3
